Only some compounds are listed: those with a hit (about 3.7% of all), similar ones and a draw of the others.
KCNQ1 inh – blocks the human KCNQ1 potassium channel; B-score at 10 µM; CHO-K1 KCNQ1, FluxOR thallium flux fluorescence; active compounds read high; 1.3% of 310,000 active; AID 2642;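 active = compounds whose thallium flux B-score, printed positive for inhibition, exceeds three library SD while starting fluorescence stays within three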;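 also: channel opened by potassium depolarization with thallium stimulus after 20 min compound exposure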
KCNK9 block – human KCNK9 channel inhibition; AID 488922; 1.2% of 310,000 active; HEK293 KCNK9, FluxOR thallium flux fluorescence; active compounds read low; Q9NPC2; B-score at 10 µM;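 active = ratio B-score over 3 SD below the library mean, with starting fluorescence within 5 SD of its mean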;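 also: negative B-score means less thallium flux so channel inhibition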
KCNQ1 act – potentiates or activates the human KCNQ1 potassium channel. CHO-K1 KCNQ1, thallium flux FluxOR fluorescence; active compounds read high. B-score at 10 µM. 0.35% of 310,000 active. AID 2648;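 active = fluorescence ratio B-score, a plate-corrected score, at least three library SD, with initial intensity B-score within 5 SD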
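assay system = KCNQ1-transfected CHO-K1 cells | medium = assay buffer with matched DMSO | probe or stimulus = depolarizing K+/Tl+ stimulus, K2SO4 and Tl2SO4 each 12.5 mM in 5x stock | dosing = single dose | incubation = dye 90 min, compound 20 min, room temperature | detection = kinetic FluxOR fluorescence, 10 s baseline plus 110 s post-stimulus | evaluation = ratio B score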
KCNK3 block – human KCNK3 channel inhibition, primary screen | AID 602410 | B-score at 10 µM | 0.84% of 340,000 active | O14649 | CHO-KCNK3 thallium flux, FluxOR fluorescence; active compounds read low;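 active = B-score under library mean minus 4 SD, starting fluorescence ratio at most library mean plus 5 SD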;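 also: more negative B-score means stronger inhibition of thallium flux through KCNK3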
Kir21 inh – blocks the mouse Kir2.1 inward-rectifier potassium channel | HEK293-Kir2.1, FluxOR thallium flux fluorescence; active compounds read low | B-score at 10 µM | 0.85% of 310,000 active | P35561;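 active = fluorescence ratio B-score at or below minus 3 SD of library scores, with starting-brightness B-score within 2 SD, cut at about -4.2 in these data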;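 also: channel flux triggered by added potassium and thallium sulfate stimulus; B-score of peak minus minimum fluorescence over baseline after thallium stimulus; more negative B-score means stronger Kir2.1 block with less thallium influx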
Target sequence (P35561 whole entry, looked up): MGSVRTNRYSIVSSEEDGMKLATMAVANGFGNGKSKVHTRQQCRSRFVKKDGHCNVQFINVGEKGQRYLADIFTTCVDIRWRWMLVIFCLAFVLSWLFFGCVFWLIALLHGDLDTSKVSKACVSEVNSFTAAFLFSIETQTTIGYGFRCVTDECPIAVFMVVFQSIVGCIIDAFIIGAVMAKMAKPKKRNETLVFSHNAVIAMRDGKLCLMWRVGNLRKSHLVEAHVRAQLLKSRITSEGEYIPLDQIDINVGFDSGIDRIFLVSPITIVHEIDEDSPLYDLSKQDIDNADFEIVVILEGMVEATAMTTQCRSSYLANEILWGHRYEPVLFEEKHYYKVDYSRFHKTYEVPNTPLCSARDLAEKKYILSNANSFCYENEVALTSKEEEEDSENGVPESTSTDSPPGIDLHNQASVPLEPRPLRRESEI
hERG protect – compounds protecting human hERG from proarrhythmic drug block; Q12809; CHO-hERG, FluxOR thallium flux, dofetilide IC70 present; activation (rescue from dofetilide block), less the hit threshold, % at 10 µM; 0.51% of 310,000 active; AID 1511;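 active = activation above the mean of controls blocked by dofetilide plus 5 SD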;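 also: thallium influx through hERG after potassium depolarization seen as dye fluorescence rise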
KCNK3 confirm – confirmation of human KCNK3 two-pore domain potassium channel inhibitors | shares compounds with KCNK3 block | CHO-KCNK3 thallium flux, FluxOR fluorescence; 0% buffer, 100% carvedilol maximal block | AID 651638 | 99% of 2,400 active | ratio percent of control, % at 10 µM;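 active = ratio percent of control, averaged over triplicates, above buffer control mean plus 5 SD, cut at about 64% in these data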;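 also: ratio is the fluorescence rise from min to max over baseline after thallium stimulus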
KCNK3 uninduced – KCNK3 inhibitor counter-screen hit in non-induced cells; 40% of 2,400 active; AID 651747; shares compounds with KCNK3 block; non-induced KCNK3 parental cells, FluxOR thallium flux; active compounds read low; thallium flux ratio (lower = more inhibition) at 10 µM;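 active = thallium flux ratio, averaged over three wells, more than 5 SD below the buffer control mean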;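 also: host cells are CHO cells without KCNK3 induction; ratio is peak minus trough fluorescence over baseline then normalized to buffer controls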
Active calls of the source: *; i = inactive; / = not tested or not shown.

SMILES	KCNQ1 inh	KCNK9 block	KCNQ1 act	KCNK3 block	Kir21 inh	hERG protect	KCNK3 confirm	KCNK3 uninduced
c1ccc2oc(-c3[nH]ncc3CN3CCSCC3)cc2c1	i	i	i	i	-0.8	-17	/	/
O=C1NC2(CCCCC2)OC12CCCCC2	/	/	/	i	/	/	/	/
N#Cc1cccc(CN2CCCN(Cc3ccc(F)cc3)S2(=O)=O)c1	i	i	i	-9.2*	-0.69	-4	94*	0.15*
COc1ccc(C)cc1S(=O)(=O)N1CCN(c2cccc(C(F)(F)F)c2)CC1	i	i	i	-10*	-1.2	-7	103*	i
CCOC(=O)CNC(=S)N(Cc1ccco1)Cc1ccccc1Cl	i	i	i	-10*	-0.32	-7	124*	i
Cc1ccc2oc(=O)n(CCCOc3ccccc3C)c2c1	i	i	i	-11*	0.93	-15	121*	0.14*
Brc1ccc(-c2nn3c(-c4ccco4)nnc3s2)o1	i	i	i	i	-0.11	-7	/	/
Cc1cccc(OCCCSc2nc3ccccc3[nH]2)c1	i	i	i	-8.9*	-3.1	-18	126*	0.12*
Nc1cc(S(=O)(=O)N2CCCCC2)ccc1Oc1ccc(Cl)cc1	i	i	i	-9*	1.1	-23	112*	i
CSc1ccccc1C(=O)Nc1ccc(C)c(C)c1	i	i	i	-8.9*	1.5	-5	87*	i
COc1ccc(Cn2nnnc2C(CC(C)C)N2CCN(c3ccccc3)CC2)cc1 (configuration not stated)	i	i	i	-9*	1.5	-11	100*	i
COc1ccc(NC(=S)NCc2ccccc2Cl)c(OC)c1	i	i	i	i	-0.17	-2	/	/
COC(=O)c1cn(CCOc2ccc(C)cc2)c2ccccc12	i	i	i	-8.9*	-1.2	-5	108*	i
Cc1ccc(C)c(OCC(=O)Nc2ccccc2N2CCCC2)c1	i	i	i	-10*	-3.6	-15	104*	i
CCc1ccc(-c2cc(C)no2)cc1S(=O)(=O)NCc1ccccc1OC	i	i	i	-11*	0.84	-10	98*	i
COc1ccc(N(CC(=O)NCCSCc2ccco2)S(=O)(=O)c2ccccc2)cc1Cl	i	i	i	-10*	-1.9	-3	106*	i
Cc1ccc(S(=O)(=O)NN2C(=O)/C(=C\c3ccc(Cl)cc3)SC2=S)cc1	i	i	i	i	1.7	-2	/	/
CCn1c(O)c(/C=N/N=C/c2ccccc2)c2ccc(C3=NNC(=O)CC3)cc21	i	i	i	-8.9*	-0.16	-22	131*	0.12*
O=C(CSc1ccc(-c2ccc(F)cc2)nn1)N1CCCc2ccccc21	i	i	i	i	-0.01	-5	/	/
CCCCNC(=S)NC(=O)c1ccc(Cl)cc1Cl	i	i	i	i	0.55	-6	/	/
CS(=O)(=O)N1N=C(c2ccco2)CC1c1ccccc1 (configuration not stated)	i	i	i	i	0.5	0	/	/
CC(C)N(CCCNC(=O)c1nn(C)c2c1CS(=O)(=O)c1ccccc1-2)Cc1ccccc1	i	i	i	i	1.3	-5	/	/
COC(=O)c1c(S(=O)(=O)NCc2ccccc2)sc(C(=O)O)c1C	i	i	i	-11*	-0.39	-10	121*	0.16*
Cc1cccc(N2CCN(C(=O)c3ccccc3NC(=O)C3=CSCCO3)CC2C)c1 (configuration not stated)	i	i	i	i	-0.51	-18	/	/
COc1ccc(S(=O)(=O)N2Cc3ccccc3CC2C(=O)Nc2nccs2)cc1 (configuration not stated)	i	i	i	i	-0.74	-7	/	/
SMILES	KCNQ1 inh	KCNK9 block	KCNQ1 act	KCNK3 block	Kir21 inh	hERG protect	KCNK3 confirm	KCNK3 uninduced
O=C(CSc1nnc(SCc2ccccc2)s1)N/N=C/C=C\c1ccco1	i	i	i	i	0.32	-5	/	/
COCCN(C(=S)Nc1cc(C)cc(C)c1)C(C)c1ccco1 (configuration not stated)	i	i	i	-9*	-0.79	-9	85*	i
Cc1cc(C)c(S(=O)(=O)Nc2nccs2)c(C)c1	i	i	i	i	-0.04	-7	/	/
CCn1c(NCc2cc(Br)ccc2NS(=O)(=O)c2ccc(C)cc2)nc2ccccc21	6*	i	i	-11*	-0.49	-9	120*	i
CCOc1ccc(S(=O)(=O)N/N=C(\C)c2ccc(OC)cc2OC)cc1	i	i	i	i	0.39	-7	/	/
COc1cccc2cc(C(C)N(CCCN3CCOCC3)C(=S)Nc3ccc(C)c(C)c3)oc12 (configuration not stated)	i	i	i	-9.3*	-0.13	-14	89*	i
O=C(c1c(F)cccc1F)N1CCN=C1SCc1ccccc1	i	i	i	i	0.02	-11	/	/
C/C(=N/NC(=O)c1cc(-c2ccccc2)nc2c(Cl)cccc12)c1cccnc1	i	i	i	i	-1.1	-10	/	/
COCCn1c(SCc2cccc(F)c2)nc2cc(C(=O)OC)ccc2c1=O	i	i	i	-9*	-1.2	-4	107*	i
Cc1nc(SCC(=O)NCc2ccco2)c2c(=O)n(C)c(=O)n(CC(C)C)c2n1	i	i	i	i	0.63	-5	/	/
CCOc1cc(/C=N/NC(=O)CN2CCCCC2)ccc1OCc1ccc(Cl)cc1	i	i	i	i	-0.18	-7	/	/
COc1ccc(O)c(C(=O)c2cnn(-c3ccc(Cl)cc3)c2)c1	i	i	i	-12*	0.34	-4	92*	i
O=S(Cc1ccc(Br)cc1)Cc1nnc(SCc2ccc(Cl)cc2)n1-c1ccccc1 (configuration not stated)	i	i	i	-10*	-0.25	-7	98*	i
